Measured values taken from ChEMBL document CHEMBL2417509, “Synthesis and biological evaluation of prodigiosene conjugates of porphyrin, estrone and 4-hydroxytamoxifen” (2013).

What was measured:
Type in all cases: functional
HT-29 = assay: Cytotoxicity against human HT-29 cells after 2 days by sulforhodamine B assay; settings: HT-29, 48 h
Outline: (§1)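 NCI60 multi-dose screen, 59 human tumour lines available. Cells exposed to compound across a 5-log mol/L concentration range for 2 days, then fixed and stained with sulphorhodamine B, optical density read. Growth inhibition calculated against time-zero control and untreated cells. GI50 derived from the dose series, average of two replicates.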

OVCAR-4 = assay: Cytotoxicity against human OVCAR4 cells after 2 days by sulforhodamine B assay; settings: OVCAR-4, 48 h; outline: as §1
TK-10 = assay: Cytotoxicity against human TK10 cells after 2 days by sulforhodamine B assay; settings: TK-10, 48 h
Outline: (§2)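 NCI DTP NCI60 multi-dose screen (59 human tumour lines available). Cells exposed to compound over a 5-log mol/L concentration range for 2 days, then fixed and stained with sulphorhodamine B, with optical density read. Growth inhibition calculated relative to time-zero cells and untreated cells, giving GI50 (half-maximal growth inhibition concentration). Average of two replicates.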

K562 = assay: Cytotoxicity against human K562 cells after 2 days by sulforhodamine B assay; settings: K562, 48 h; outline: as §1
HCC 2998 = assay: Cytotoxicity against human HCC2998 cells after 2 days by sulforhodamine B assay; settings: HCC 2998, 48 h; outline: as §1
MCF7 = assay: Cytotoxicity against human MCF7 cells after 2 days by sulforhodamine B assay; settings: MCF7, 48 h; outline: as §1
NCI-H522 = assay: Cytotoxicity against human NCI-H522 cells after 2 days by sulforhodamine B assay; settings: NCI-H522, 48 h; outline: as §1
RPMI-8226 = assay: Cytotoxicity against human RPMI8226 cells after 2 days by sulforhodamine B assay; settings: RPMI-8226, 48 h; outline: as §1
LOX IMVI = assay: Cytotoxicity against human LOXIMVI cells after 2 days by sulforhodamine B assay; settings: 48 h; outline: as §1
MOLT-4 = assay: Cytotoxicity against human MOLT4 cells after 2 days by sulforhodamine B assay; settings: MOLT-4, 48 h; outline: as §1
A498 = assay: Cytotoxicity against human A498 cells after 2 days by sulforhodamine B assay; settings: A498, 48 h; outline: as §1
HL-60(TB) = assay: Cytotoxicity against human HL-60(TB) cells after 2 days by sulforhodamine B assay; settings: HL-60, 48 h
Outline: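 NCI60 multi-dose screen: cells exposed to compound over a 5-log mol/L concentration range for 2 days, then fixed and stained with sulphorhodamine B and optical density read. Growth inhibition calculated relative to time-zero control and untreated cells; GI50 reported as average of two replicates.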

[1] = Cytotoxicity against human Hs578T cells after 2 days by sulforhodamine B assay; settings: Hs-578T, 48 h; outline: as §1
SNB-19 = assay: Cytotoxicity against human SNB19 cells after 2 days by sulforhodamine B assay; settings: SNB-19, 48 h; outline: as §2
MDA-MB-231 = assay: Cytotoxicity against human MDA-MB-231 cells after 2 days by sulforhodamine B assay; settings: MDA-MB-231, 48 h; outline: as §1
M14 = assay: Cytotoxicity against human M14 cells after 2 days by sulforhodamine B assay; settings: M14, 48 h; outline: as §1
BT-549 = assay: Cytotoxicity against human BT549 cells after 2 days by sulforhodamine B assay; settings: BT-549, 48 h; outline: as §1
COLO 205 = assay: Cytotoxicity against human COLO205 cells after 2 days by sulforhodamine B assay; settings: COLO 205, 48 h; outline: as §1
NCI-H23 = assay: Cytotoxicity against human NCI-H23 cells after 2 days by sulforhodamine B assay; settings: NCI-H23, 48 h; outline: as §1
ACHN = assay: Cytotoxicity against human ACHN cells after 2 days by sulforhodamine B assay; settings: 48 h; outline: as §1
SR = assay: Cytotoxicity against human SR cells after 2 days by sulforhodamine B assay; settings: 48 h; outline: as §2
CCRF-CEM = assay: Cytotoxicity against human CCRF-CEM cells after 2 days by sulforhodamine B assay; settings: 48 h; outline: as §1
SW-620 = assay: Cytotoxicity against human SW620 cells after 2 days by sulforhodamine B assay; settings: SW-620, 48 h; outline: as §2
786-0 = assay: Cytotoxicity against human 786-0 cells after 2 days by sulforhodamine B assay; settings: 786-0, 48 h; outline: as §1
SK-MEL-5 = assay: Cytotoxicity against human SK-MEL-5 cells after 2 days by sulforhodamine B assay; settings: SK-MEL-5, 48 h; outline: as §1
HOP-92 = assay: Cytotoxicity against human HOP92 cells after 2 days by sulforhodamine B assay; settings: HOP-92, 48 h; outline: as §1
A549 = assay: Cytotoxicity against human A549/ATCC cells after 2 days by sulforhodamine B assay; settings: A549, 48 h; outline: as §1
SF-268 = assay: Cytotoxicity against human SF268 cells after 2 days by sulforhodamine B assay; settings: SF-268, 48 h; outline: as §1
RXF 393 = assay: Cytotoxicity against human RXF393 cells after 2 days by sulforhodamine B assay; settings: RXF 393, 48 h; outline: as §1
MDA-MB-468 = assay: Cytotoxicity against human MDA-MB-468 cells after 2 days by sulforhodamine B assay; settings: MDA-MB-468, 48 h; outline: as §1
[2] = read-out: LC50 (the source's name)

Q: What does the source list for COc1cc(-c2ccc[nH]2)[nH]c1/C=C1\N=C(C)C(C(=O)CCC(=O)Oc2ccc3c(c2)CC[C@@H]2[C@@H]3CC[C@]3(C)C(=O)CC[C@@H]23)=C1C?
A: GI50 (HT-29): 0.87 µM; LC50 (HT-29): > 100 µM; TGI (HT-29): > 100 µM; GI50 (OVCAR-4): 20.9 µM; LC50 (concentration killing 50% of cells) (OVCAR-4): > 100 µM; TGI (OVCAR-4): > 100 µM; GI50 (TK-10): 27.8 µM; LC50 (TK-10): > 100 µM; TGI (TK-10): > 100 µM; GI50 (K562): 4.23 µM; LC50 (concentration killing 50% of cells) (K562): > 100 µM; TGI (K562): > 100 µM; GI50 (HCC 2998): 17 µM; LC50 (50% lethal concentration) (HCC 2998): > 100 µM; TGI (HCC 2998): > 100 µM; GI50 (MCF7): 1.91 µM; LC50 (concentration giving 50% net cell kill) (MCF7): > 100 µM; TGI (MCF7): > 100 µM; GI50 (NCI-H522): 4.68 µM; LC50 (NCI-H522): > 100 µM; TGI (NCI-H522): 60.1 µM; GI50 (RPMI-8226): 6.86 µM; LC50 (concentration killing 50% of cells present at time zero) (RPMI-8226): > 100 µM; TGI (RPMI-8226): > 100 µM; GI50 (LOX IMVI): 1.17 µM; LC50 (LOX IMVI): 21.2 µM; TGI (LOX IMVI): 3.56 µM; GI50 (MOLT-4): 2.72 µM; TGI (MOLT-4): > 100 µM; CC50 (MOLT-4; [2]): > 100 µM; GI50 (A498): 8.49 µM; LC50 (A498): > 100 µM; TGI (A498): 59.1 µM; GI50 (HL-60(TB)): 55.8 µM; TGI (HL-60(TB)): > 100 µM; CC50 (HL-60(TB); [2]): > 100 µM; GI50 [1]: 14.2 µM; TGI [1]: > 100 µM; CC50 [1, 2]: > 100 µM; GI50 (SNB-19): 18.4 µM; TGI (SNB-19): > 100 µM; CC50 (SNB-19; [2]): > 100 µM; GI50 (MDA-MB-231): 0.27 µM; LC50 (MDA-MB-231): 23 µM; TGI (MDA-MB-231): 1.21 µM; GI50 (M14): 12.4 µM; TGI (M14): 33.4 µM; CC50 (M14; [2]): 91.2 µM; GI50 (BT-549): 15.6 µM; LC50 (concentration killing 50% of cells present at time zero) (BT-549): > 100 µM; TGI (BT-549): > 100 µM; GI50 (COLO 205): 21.6 µM; LC50 (concentration killing 50% of cells) (COLO 205): > 100 µM; TGI (COLO 205): > 100 µM; GI50 (NCI-H23): 9.8 µM; LC50 (concentration killing 50% of cells) (NCI-H23): > 100 µM; TGI (NCI-H23): > 100 µM; GI50 (ACHN): 5.83 µM; LC50 (concentration killing 50% of cells) (ACHN): > 100 µM; TGI (ACHN): > 100 µM; GI50 (SR): 0.72 µM; LC50 (concentration giving 50% net cell kill) (SR): > 100 µM; TGI (SR): > 100 µM; GI50 (CCRF-CEM): 0.54 µM; TGI (CCRF-CEM): > 100 µM; CC50 (CCRF-CEM; [2]): > 100 µM; GI50 (SW-620): 0.77 µM; LC50 (concentration killing 50% of cells) (SW-620): > 100 µM; TGI (SW-620): > 100 µM; GI50 (786-0): 5.99 µM; LC50 (concentration killing 50% of cells) (786-0): > 100 µM; TGI (786-0): 40 µM; GI50 (SK-MEL-5): 3.5 µM; LC50 (concentration killing 50% of cells) (SK-MEL-5): 68.8 µM; TGI (SK-MEL-5): 19.6 µM; GI50 (HOP-92): 2.23 µM; TGI (HOP-92): 19.4 µM; CC50 (HOP-92; [2]): > 100 µM; GI50 (A549): 2.68 µM; LC50 (concentration giving 50% net cell kill) (A549): > 100 µM; TGI (A549): > 100 µM; GI50 (SF-268): 5.62 µM; LC50 (concentration killing 50% of cells) (SF-268): > 100 µM; TGI (SF-268): > 100 µM; GI50 (RXF 393): 11.7 µM; LC50 (concentration killing 50% of cells) (RXF 393): > 100 µM; TGI (RXF 393): > 100 µM; GI50 (MDA-MB-468): 17 µM; LC50 (MDA-MB-468): > 100 µM; TGI (MDA-MB-468): > 100 µM
